SUMO1-SIM PPI: alters human SUMO1 binding to SIM partners. actives 0.33% (n = 360,000). inhibition, % at 20 µM. SUMO1 binding to a labelled peptide, TR-FRET, 1 h. AID 602429; in the data active means inhibition above about 37%
Target sequence (P63165 whole entry, looked up): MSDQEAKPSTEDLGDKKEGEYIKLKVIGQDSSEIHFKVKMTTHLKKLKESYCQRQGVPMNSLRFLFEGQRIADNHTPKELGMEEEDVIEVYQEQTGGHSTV
STEP inh: STEP (human) phosphatase inhibition | recombinant STEP, OMFP fluorogenic substrate, fluorescence | inhibition, % at 20 µM | actives 0.25% (n = 360,000) | AID 588621;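 active means inhibition at 20 µM, scaled per plate between control wells, above about 37%, limit read from the data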;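 further: 0% = DMSO with enzyme and substrate and 100% = substrate only without enzyme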
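Also added – OMFP at 25 µM · Test system – STEP tyrosine phosphatase · Technique – FITC-channel fluorescence of OMFP product · Schedule – 20 min at room temperature, dark · Evaluation – control-normalized % inhibition with plate pattern correction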
DNMT1 inh: blocks human DNA methyltransferase DNMT1 | P26358 | DNMT1 molecular beacon, Hinp1I cleavage, fluorescence | inhibition (reported as % activation of signal), % at 10 µM | actives 0.83% (n = 360,000) | AID 588458; in the data active means inhibition above about 50%
Scp1 inh: Scp-1 (human) phosphatase inhibition; Q9GZU7; Recombinant Scp1, phosphopeptide, malachite green phosphate absorbance; inhibition, % at 20 µM; actives 0.88% (n = 340,000);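 active means inhibition above about 50% at 20 µM, limit read from the data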;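 further: plate controls were DMSO wells with enzyme for no effect and wells lacking enzyme for full effect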
Target sequence (Q9GZU7 76-261 limits assumed): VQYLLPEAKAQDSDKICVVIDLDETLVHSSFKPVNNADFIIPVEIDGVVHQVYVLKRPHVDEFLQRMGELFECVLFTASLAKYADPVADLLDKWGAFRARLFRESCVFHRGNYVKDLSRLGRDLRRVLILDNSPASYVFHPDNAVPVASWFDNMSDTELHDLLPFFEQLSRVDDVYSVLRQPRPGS
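Test system – truncated SCP-1 phosphatase (76-261aa) · Reagent – Phosphorylated 17-residue peptide substrate · Incubation – 45 min room-temperature reaction, 5 min colour, 30 min stabiliser · Detection – colorimetric phosphate reagent with accelerator and stabiliser, absorbance at 630 nm · Measure – % inhibition at 20 µM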
Rpn11 inh: blocks the human proteasome subunit Rpn11. inhibition, % at 20 µM. actives 0.59% (n = 360,000). human 26S proteasome, Ub4-pepOG fluorescence polarization; 20S core pre-blocked with epoxomicin;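 active means inhibition at 20 µM, scaled to each plate's controls, above about 33%, limit read from the data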
LMPTP block: LMPTP (human) inhibition. inhibition, % at 20 µM. P24666. AID 651560. actives 0.22% (n = 360,000). recombinant LMPTP-A, OMFP fluorogenic substrate, fluorescence intensity;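 active means compounds that cut the enzyme signal by at least half of the control window in the single-dose screen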;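 further: plate controls were DMSO wells with enzyme plus substrate for no effect and substrate without enzyme for full effect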
Target sequence (P24666 whole entry, looked up): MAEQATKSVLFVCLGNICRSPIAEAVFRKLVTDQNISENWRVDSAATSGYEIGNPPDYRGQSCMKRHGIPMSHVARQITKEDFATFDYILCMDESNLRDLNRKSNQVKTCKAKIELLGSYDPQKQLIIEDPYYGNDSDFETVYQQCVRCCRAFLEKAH
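Test system: LMPTP-A phosphatase enzyme; input: 0.625 nM LMPTP-A final; reagent: OMFP substrate, 400 µM final; compound dosing: 20 µM single dose, 3% DMSO; incubation: 50 min dark incubation at room temperature; measured by: endpoint fluorescence intensity from OMFP dephosphorylation; measure: % inhibition relative to no-enzyme and uninhibited control wells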
Rpn11 confirm: confirmation of human proteasome Rpn11 inhibitors; inhibition, % at 20 µM; shares compounds with Rpn11 inh; AID 602318; purified human 26S proteasome, Ub4-pepOG fluorescence polarization; proteasome pretreated with epoxomicin; actives 29% (n = 1,900)
MMP-2 inh: MMP-2 (human) inhibition counter-screen; recombinant MMP-2, FRET peptide cleavage fluorescence; inhibition, % at 20 µM; actives 4% (n = 1,900); shares compounds with Rpn11 inh;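 further: human MMP-2 activated beforehand with APMA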
Thrombin inh: counter-screen for RPN11 inhibitors: inhibition of bovine thrombin. shares compounds with Rpn11 inh. bovine thrombin cleavage of Ub4-pepOG, fluorescence polarization. inhibition, % at 20 µM. actives 13% (n = 1,900). AID 602333;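 active means mean inhibition at least 40% at 20 µM, or signal 3 deviations below plate average, so some actives read negative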;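 further: plate controls were thrombin with DMSO for no effect and buffer wells lacking thrombin for full effect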
Numbers without * were called inactive; / = not tested or not shown. Most compounds without a hit are left out; they make up all but 2.3% or so of the library. Unless noted, no stated cut-off is given here; in the data, active means inhibition above about 40%; inactive means the rest.

SMILES	SUMO1-SIM PPI	STEP inh	DNMT1 inh	Scp1 inh	Rpn11 inh	LMPTP block	Rpn11 confirm	MMP-2 inh	Thrombin inh
O=S(=O)(NCc1ccco1)c1ccccc1Br	-3	1	5	-5	-2	-2	/	/	/
Cc1ccnc(NS(=O)(=O)c2ccc(N3C(=O)c4ccccc4C3=O)cc2)n1	-18	0	0	-3	-6	-1	/	/	/
Cc1nc(N2CCN(C(=O)c3ccco3)CC2)[nH]c(=O)c1C	3	3	3	-5	-3	-1	/	/	/
CN1CCN(S(=O)(=O)c2cccc(C(=O)Nc3sc4c(c3C(N)=O)CCCC4)c2)CC1	28	12	-6	0	90*	-1	6	25	-3
COc1cccc(C(=O)OCC(=O)NC23CC4CC(CC(C4)C2)C3)c1	0	0	1	-5	3	0	/	/	/
COc1ccc(-c2cn(CCO)c(-c3ccc(Cl)nc3)n2)cc1	3	1	0	-2	5	0	/	/	/
COc1ccc(NS(=O)(=O)c2ccc(C)c(NC(=O)CN3C(=O)NC4(CCCC4)C3=O)c2)cc1	-130	0	-133	-7	83*	-3	76*	-132	4
COc1ccccc1OCC(=O)Nc1ccc(N2CCCCC2)cc1	1	-1	-7	-3	30	2	/	/	/
COc1cc(NC(=S)NN2CCN(C)CC2)cc(OC)c1	-1	-2	-1	1	-7	-2	/	/	/
COc1ccc(S(=O)(=O)N2CCC3(CC2)CC(=O)c2ccccc2O3)cc1OC	2	1	4	-2	-2	1	/	/	/
CC1CCC(=C(C#N)c2nc(-c3cc4ccccc4oc3=O)cs2)CC1 (centres undefined)	-9	3	-3	-13	7	3	/	/	/
Cc1[nH]nc(C(=O)NN=Cc2ccccc2Cl)c1N=NN(C)C	-14	2	5	-13	3	0	/	/	/
CNC(=O)CN(Cc1ccccc1)S(=O)(=O)c1ccc(Cl)cc1	3	0	1	-1	2	-1	/	/	/
CC(C)NS(=O)(=O)c1ccc(CCC(=O)N2CCc3ccccc3C2)cc1	-1	-2	1	-3	8	0	/	/	/
COc1ccc(CC(=O)Nc2ccc(-c3nc4cc(C)ccc4o3)c(O)c2)cc1OC	-57	6	47	-1	66*	13	9	-23	7
CCC1=[N+](CC(=O)c2ccc(C)cc2)CCn2cccc21	-13	-1	-9	12	75*	1	3	18	-6
COc1ccccc1Cc1c(-c2ccco2)nc2ccc(Cl)cn12	4	0	25	/	20	6	/	/	/
O=C(c1ccc2c3c(cccc13)CC2)C1CCCN(Cc2cccnc2)C1 (centres undefined)	-13	0	-4	-3	37*	2	-10	1	-17
O=C(Nc1nc(-c2nc3ccccc3s2)cs1)c1ccco1	30	0	48	-10	191*	40	140*	18	24
Cc1onc(-c2ccccc2)c1C(=O)Nc1nc2c(s1)C(=O)CC(C)(C)C2	-4	1	-3	-7	117*	0	2	-2	-16
Cc1ccc(C2CC(c3cccs3)=NN2S(=O)(=O)c2ccc(C)cc2)cc1 (centres undefined)	-2	3	0	-21	45*	3	41*	-12	19
COC(=O)C1=CN(c2ccc(C)cc2)C(N)=C(C#N)C1c1ccccc1F (centres undefined)	-1	/	/	/	/	0	/	/	/

Screens deposited in PubChem BioAssay by Sanford-Burnham Center for Chemical Genomics.
